# Ecoli tolC: E. coli tolC mutant growth inhibition; E. coli BW25113 tolC mutant growth, OD615; growth inhibition, % at 10 µM (by protocol); actives 2.2% (n = 65,000); AID 573;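 active means growth inhibition at or above a cutoff equal to the mean over every tested compound plus 3 SD, cut at about 60% in these data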;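 further: growth measured after 20 h incubation at 37 °C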
#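 signal = optical density read at 615 nm | test system = E. coli ΔtolC::kan strain BW25113 | timing = 20 h compound exposure of bacteria at 37 °C | buffer or medium = LB medium plus 50 µg/mL kanamycin | compound dosing = 10 µM final, single dose | evaluation = % inhibition of E. coli growth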
# Calb biofilm kill: kills Candida albicans biofilms; C. albicans biofilm + clotrimazole, Alamar Blue; inhibition, % at 6 µM; actives 0.14% (n = 85,000);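 active means inhibition above 20%; inactive means inhibition below 20%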;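 further: preformed 24 hr biofilms exposed to compound for 48 hr; 0% = biofilm without compound and 100% = blank killed by clotrimazole plus chlorhexidine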
# PostGolgi ctrl: yeast control strain growth, post-Golgi counter-screen | efflux-deficient yeast background strain, growth absorbance A615, 16 h | inhibition, % at 10 µM | actives 5% (n = 98,000) | AID 738
# PostGolgi yeast: growth inhibition of a yeast mutant, post-Golgi transport screen; inhibition, % at 10 µM; actives 0.9% (n = 98,000); AID 739; post-Golgi transport phenotypic cell assay;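 further: yeast cells grown in 1536-well plates; yeast grown about 18 h at 30C before absorbance read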
# Ecoli WT expand: blocks growth of wild type E. coli BW25113 | actives 0.15% (n = 98,000) | AID 710 | growth inhibition, % at 100 µM | OD600 absorbance;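 active means growth inhibition above about 50% at one test dose, limit read from the data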;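 further: growth measured after 20 h incubation at 37 °C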
# Pyk2 oligo antag: Pyk2 (human) oligomerization antagonism. Q14289. z-score (the deposit names both 25 µM and 10 µM). actives 0.83% (n = 99,000). Q293 cells, Pyk2 FERM NanoBiT luminescence; stronger effect = lower value;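 active means Z-score of -3 or lower, scaled per plate to the spread of control and sample wells; inactive means z-score above -3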;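 further: negative z-score means lost luminescence so less FERM oligomerization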
# Target sequence (Q14289 whole entry, looked up): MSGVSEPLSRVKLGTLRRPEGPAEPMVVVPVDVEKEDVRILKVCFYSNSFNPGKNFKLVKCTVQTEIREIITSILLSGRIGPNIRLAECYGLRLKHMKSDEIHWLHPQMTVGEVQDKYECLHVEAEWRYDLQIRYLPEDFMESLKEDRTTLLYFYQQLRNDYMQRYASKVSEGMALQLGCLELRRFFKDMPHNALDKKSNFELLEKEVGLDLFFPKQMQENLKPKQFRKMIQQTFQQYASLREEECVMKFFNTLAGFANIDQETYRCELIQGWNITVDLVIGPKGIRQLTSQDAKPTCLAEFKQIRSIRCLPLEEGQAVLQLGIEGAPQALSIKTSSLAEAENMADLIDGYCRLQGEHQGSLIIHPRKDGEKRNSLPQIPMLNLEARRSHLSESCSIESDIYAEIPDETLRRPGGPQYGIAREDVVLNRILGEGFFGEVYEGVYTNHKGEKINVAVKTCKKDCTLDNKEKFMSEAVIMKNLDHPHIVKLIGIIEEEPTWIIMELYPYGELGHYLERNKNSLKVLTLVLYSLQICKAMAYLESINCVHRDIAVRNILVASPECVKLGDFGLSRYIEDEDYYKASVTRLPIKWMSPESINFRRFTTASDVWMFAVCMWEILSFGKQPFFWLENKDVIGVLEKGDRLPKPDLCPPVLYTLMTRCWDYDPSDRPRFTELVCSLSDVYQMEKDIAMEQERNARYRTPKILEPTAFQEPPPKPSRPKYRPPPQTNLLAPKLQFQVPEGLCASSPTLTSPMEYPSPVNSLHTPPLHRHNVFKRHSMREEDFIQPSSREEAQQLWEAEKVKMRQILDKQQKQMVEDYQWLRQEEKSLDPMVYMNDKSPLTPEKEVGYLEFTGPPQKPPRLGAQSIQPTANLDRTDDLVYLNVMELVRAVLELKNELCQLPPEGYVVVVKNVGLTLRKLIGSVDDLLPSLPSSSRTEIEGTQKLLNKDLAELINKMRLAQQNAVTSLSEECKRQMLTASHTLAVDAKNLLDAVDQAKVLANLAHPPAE
# * hit, by the source's call; . = no result shown. In the library only some 6.5% were active in any assay of this set; here they are far more common. Unless noted, no stated cut-off is given here; in the data, active means inhibition above about 30%; inactive means the rest.
SMILES,Ecoli tolC,Calb biofilm kill,PostGolgi ctrl,PostGolgi yeast,Ecoli WT expand,Pyk2 oligo antag
Fc1ccc(CN2CCN3CCCC3C2C2CCCCC2)cc1F (stereo not drawn),.,.,3,3,15,0.09
Cc1ccc(C(=O)Nc2ccccc2NC(=O)c2ccc(C)o2)o1,-4,-1,-9,-7,-1,-0.62
Cc1cc2nc3c(nc2cc1C)C1(C(=O)O)CCC3(C)C1(C)C (stereo not drawn),-11,-4,32*,-7,-2,0.46
O=C(C1CCCCN1S(=O)(=O)c1ccccc1)N1CCN(C(c2ccccc2)c2ccccc2)CC1 (stereo not drawn),.,-1,7,1,-8,-2.6
COc1ccc(NC(=O)c2cccnc2C(=O)O)c(OC)c1,.,7,4,16,1,-0.5
Cc1cc(C)nc(N2CCCC(C(=O)Nc3nnc(C)s3)C2)n1 (stereo not drawn),-1,1,-2,5,-3,-0.1
O=C1CN(c2nc3ccccc3n3cnnc23)CC(=O)N1CCc1ccccc1,9,4,13,3,4,.
Cc1ccc(C(=O)Nc2nc(C(C)(C)C)cs2)s1,.,-2,14,11,8,-1.9
Clc1ccc(-c2n[nH]c3c2CCC3)c(Cl)c1,.,3,47*,107*,15,-2
COn1c(SC(C)C)nc2ccccc2c1=O,.,4,34*,2,10,0.07
O=C(c1cc([N+](=O)[O-])ccc1Cl)N1c2ccccc2Sc2ccccc21,.,.,.,.,.,-0.64
COc1ccccc1-c1nnc2sc(COc3ccc(Cl)cc3)nn12,69*,9,35*,11,-10,-0.56
CC(=O)N1N=C(c2cccc([N+](=O)[O-])c2)OC1c1ccc(Cl)cc1Cl (stereo not drawn),.,.,34*,10,-11,-0.29
Cc1ccc(CN(CC(=O)N/N=C/c2ccco2)S(=O)(=O)c2ccc(C)cc2)cc1,.,.,3,-4,-14,1.6
C=C(C)COc1ccc(-c2[nH]ncc2Oc2ccccc2OC)c(O)c1,100*,9,10,12,17,-3.6*
Oc1ccc(Cl)cc1CNCC1CCCO1 (stereo not drawn),55,6,-7,-7,2,-0.39
c1ccc(CCn2nnnc2C(c2cccnc2)N2CCN(c3ccccc3)CC2)cc1 (stereo not drawn),20,3,43*,62*,5,-2
CC(C)NC(=S)N/N=C1\CCCCC1C1CCCCC1 (stereo not drawn),.,.,30*,-5,3,1.4
CCOC(=O)c1cc2sccc2n1CC(=O)N1CCCc2ccccc21,100*,7,24,12,-3,-2.9
COc1ccc(C)cc1S(=O)(=O)N(CC(=O)O)c1ccc(F)cc1,7,-1,3,10,-10,-0.11
COc1ccc(S(=O)(=O)N2CCCC(C(=O)NCc3ccco3)C2)cc1Cl (stereo not drawn),18,-3,5,-3,-4,0.33
NC1=NS(=O)(=O)NC1c1cccc(Cl)c1 (stereo not drawn),.,4,1,-2,5,-0.04
Cc1nn(Cc2ccc([N+](=O)[O-])cc2)c(=O)n1-c1c(F)cccc1F,.,.,16,-3,5,0.12
CCOc1ccc(N/N=C(/C#N)C(N)=O)cc1,.,.,90*,104*,0,0.4
Cc1nn(C(C)(C)C)c(OC(=O)c2ccc3c(c2)OCO3)c1S(=O)(=O)c1ccccc1,16,2,37*,4,-11,-2.6
SMILES,Ecoli tolC,Calb biofilm kill,PostGolgi ctrl,PostGolgi yeast,Ecoli WT expand,Pyk2 oligo antag
COc1ccc(S(=O)(=O)N2CCN(c3ccc(C)cc3C)CC2)cc1OC,30,17,17,8,-7,.
Cc1ccc(O)c(NC(=O)c2cc3nc4c(c(C(F)(F)F)n3n2)CCc2ccccc2-4)c1,.,.,35*,2,-10,0.4
O=C(NCC(c1ccco1)N1CCN(c2ccc(F)cc2)CC1)OCc1ccccc1 (stereo not drawn),.,.,.,.,.,-3*
COc1ccc2c3c(c(=O)oc2c1OCC(N)=O)CCCC3,3,0,12,8,2,-1.8
C=C(Cl)COc1ccc2c(CC)cc(=O)oc2c1,-1,9,7,-8,9,-1.1
CCOC(=O)CS(=O)(=O)c1nc(-c2ccc(F)cc2)cc(C(F)(F)F)n1,18,6,48*,8,4,-0.08
COc1ccc(Cn2nnnc2C(c2cc3cccc(C)c3[nH]c2=O)N2CCOCC2)cc1 (stereo not drawn),-10,-3,34*,2,9,0.33
O=C(COc1ccc(F)cc1Br)NCc1ccccn1,-15,8,2,6,11,0.1

# High-throughput results as filed in PubChem BioAssay.
